Measurements from ChEMBL document CHEMBL1132632, “Conformational and quantitative structure-activity relationship study of cytotoxic 2-arylidenebenzocycloalkanones” (J Med Chem, 1999).

Tests used:
[1] = test system: CCRF-CEM; assay: Inhibitory activity was tested against CEM cells; assay type: functional, cell-based; settings: Homo sapiens
[2] = test system: CCRF-CEM; assay: Average potency against CEM cells; assay type: functional, Homo sapiens
[3] = test system: L1210; assay: Average potency against L1210 cells; assay type: functional, Mus musculus
[4] = test system: MOLT-4; assay: Average potency against Molt4/C8cells; assay type: functional, Homo sapiens
[5] = test system: MOLT-4; assay: Inhibitory activity was tested against Molt4/C8 cells; assay type: functional, cell-based; settings: Homo sapiens
[6] = test system: P388; assay: Average potency against P388 cells; assay type: functional, Mus musculus
[7] = test system: P388; assay: Inhibitory activity was tested against P388 cells; assay type: functional, cell-based; settings: Mus musculus
[8] = test system: L1210; assay: Inhibitory activity was tested against L1210 cells; assay type: functional, cell-based; settings: Mus musculus
[9] = test system: Tumor Cell line; assay: Tested against human tumor cell lines, mean graph mid point values(MG MID) are determined.; assay type: functional
Summary of the method: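 Panel of about 55 human tumor cell lines from nine cancer types: leukemia, melanoma, non-small-cell lung, colon, CNS, ovarian, renal, prostate and breast. Compounds were tested from 10⁻⁴ to 10⁻⁸ M, and the 50% growth-inhibitory concentration was found for each line.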

SMILES	IC50 [1] [µM]	IC50 [5] [µM]	IC50 [7] [µM]	IC50 [8] [µM]	AP [2] [µM]	AP [3] [µM]	AP [4] [µM]	AP [6] [µM]	MG MID [9] [µM]
O=C1/C(=C/c2ccc([N+](=O)[O-])cc2)CCc2ccccc21	> 500	> 500	> 50	> 500	115	135	158	20.9	–
O=C1/C(=C/c2ccccc2)CCc2ccccc21	7.42	32.4	30.2	121	115	135	158	20.9	–
COc1ccc(/C=C2\CCc3ccccc3C2=O)cc1	8.84	9.41	22.1	44	115	135	158	20.9	–
O=C1/C(=C/c2cccc(Br)c2)CCc2ccccc21	8.79	21.2	16.6	158	115	135	158	20.9	11.8
O=C1/C(=C/c2cccc(F)c2)CCCc2ccccc21	11.2	28.3	10.9	134	47	85.2	66	11.2	16.2
O=C1/C(=C/c2ccc([N+](=O)[O-])cc2)CCCc2ccccc21	> 500	> 500	10.9	> 500	47	85.2	66	11.2	89.1
CN(C)c1ccc(/C=C2\Cc3ccccc3C2=O)cc1	41	135	> 50	61.7	155	127	267	42.9	–
O=C1/C(=C/c2ccc(F)cc2)Cc2ccccc21	42.2	60	> 50	89	155	127	267	42.9	–
CN(C)c1ccc(/C=C2\CCCc3ccccc3C2=O)cc1	–	–	–	–	47	85.2	66	11.2	1.41
COc1cccc(/C=C2\Cc3ccccc3C2=O)c1	> 500	> 500	> 50	217	155	127	267	42.9	–
O=C1/C(=C/c2cccc(Cl)c2)Cc2ccccc21	31.8	50.9	26.3	41.2	155	127	267	42.9	–
O=C1/C(=C/c2ccc(Cl)cc2)Cc2ccccc21	284	> 500	> 50	54.1	155	127	267	42.9	–
O=C1/C(=C/c2ccccc2)Cc2ccccc21	41.3	42.3	> 50	112	155	127	267	42.9	–
O=C1/C(=C/c2ccc(Cl)cc2)CCc2ccccc21	48.2	> 500	20.9	69.1	115	135	158	20.9	–
O=C1/C(=C/c2cccc(F)c2)CCc2ccccc21	8.01	11.9	31.1	61.2	115	135	158	20.9	–
O=C1/C(=C/c2cccc([N+](=O)[O-])c2)CCc2ccccc21	5.3	8.01	12	254	115	135	158	20.9	–
O=C1/C(=C/c2ccc(F)cc2)CCCc2ccccc21	20	53.6	11.1	60.3	47	85.2	66	11.2	–

Now from value to compound, other results behind:

IC50 [1] [µM]	IC50 [5] [µM]	IC50 [7] [µM]	IC50 [8] [µM]	SMILES	AP [2] [µM]	AP [3] [µM]	AP [4] [µM]	AP [6] [µM]	MG MID [9] [µM]
9.41	35.8	16.3	73.2	Cc1cccc(/C=C2\CCc3ccccc3C2=O)c1	115	135	158	20.9	–
36.3	39.6	25.2	104	O=C1CCCCC/C1=C\c1ccc([N+](=O)[O-])cc1	136	227	186	34.5	30.2
> 500	> 500	20.4	202	O=C1/C(=C/c2ccc(Br)cc2)CCc2ccccc21	115	135	158	20.9	–
110	215	> 50	261	O=C1CCCCC/C1=C\c1ccccc1	136	227	186	34.5	91.2
8.78	12.1	17.6	60.7	COc1cccc(/C=C2\CCc3ccccc3C2=O)c1	115	135	158	20.9	–
8.9	17.1	10.5	51	O=C1/C(=C/c2cccc(Br)c2)CCCc2ccccc21	47	85.2	66	11.2	–
299	> 500	> 50	64.8	O=C1/C(=C/c2ccc(Br)cc2)Cc2ccccc21	155	127	267	42.9	–
7.72	8.82	15.8	48.8	O=C1/C(=C/c2cccc([N+](=O)[O-])c2)CCCc2ccccc21	47	85.2	66	11.2	10.2
1.65	2.11	5.3	17.5	CN(C)c1ccc(/C=C2\CCc3ccccc3C2=O)cc1	115	135	158	20.9	–
67.1	> 500	38.6	59.1	Cc1ccc(/C=C2\Cc3ccccc3C2=O)cc1	155	127	267	42.9	–
42.8	49.4	16.8	68.4	O=C1CCCCC/C1=C\c1ccc(Br)cc1	136	227	186	34.5	–
33.4	41.2	15.9	49.3	O=C1/C(=C/c2ccc(F)cc2)CCc2ccccc21	115	135	158	20.9	–
41.3	80.3	24.9	50.4	Cc1cccc(/C=C2\Cc3ccccc3C2=O)c1	155	127	267	42.9	–
9.19	41.8	16.8	118	O=C1/C(=C/c2cccc(Cl)c2)CCc2ccccc21	115	135	158	20.9	–
460	> 500	17.7	161	Cc1ccc(/C=C2\CCc3ccccc3C2=O)cc1	115	135	158	20.9	–
39.2	46.1	40	181	O=C1/C(=C/c2cccc(F)c2)Cc2ccccc21	155	127	267	42.9	–
> 500	> 500	> 50	> 500	O=C1/C(=C/c2ccc([N+](=O)[O-])cc2)Cc2ccccc21	155	127	267	42.9	–
17.1	54.7	18.6	50.9	O=C1/C(=C/c2ccc(Br)cc2)CCCc2ccccc21	47	85.2	66	11.2	–
32.6	226	> 50	45.8	COc1ccc(/C=C2\Cc3ccccc3C2=O)cc1	155	127	267	42.9	–
137	176	24.1	246	O=C1CCCCC/C1=C\c1cccc(Br)c1	136	227	186	34.5	–
